≈ marks a conversion by molar mass, not a printed value. Calls of active or inactive are those of the source. The rule behind the calls is not given here.
Key:
Klebsiella pneumoniae = assay: Antibacterial activity against multidrug-resistant Klebsiella pneumoniae ATCC 700603 assessed as zone of inhibition by disc diffusion method; format: functional
Enterobacter cloacae = assay: Antibacterial activity against Enterobacter cloacae ATCC 23355 assessed as zone of inhibition by disc diffusion method; format: functional
Escherichia coli = assay: Antibacterial activity against beta-lactam resistant Escherichia coli BAA 2326 assessed as zone of inhibition by disc diffusion method; format: functional
Acinetobacter baumannii [1] = assay: Antibacterial activity against multidrug-resistant Acinetobacter baumannii BAA 1605 assessed as zone of inhibition by disc diffusion method; format: functional
Bacillus anthracis = assay: Antibacterial activity against Bacillus anthracis Sterne 34F2 assessed as zone of inhibition by disc diffusion method; format: functional
Enterococcus faecium = assay: Antibacterial activity against vancomycin-resistant Enterococcus faecium ATCC 700221 assessed as zone of inhibition by disc diffusion method; format: functional
Enterococcus faecalis = assay: Antibacterial activity against vancomycin-susceptible Enterococcus faecalis ATCC 29212 assessed as zone of inhibition by disc diffusion method; format: functional
Staphylococcus aureus [2] = assay: Antibacterial activity against methicillin-susceptible Staphylococcus aureus ATCC 25923 assessed as zone of inhibition by disc diffusion method; format: functional
Staphylococcus aureus [3] = assay: Antibacterial activity against community acquired methicillin-resistant Staphylococcus aureus BAA 1747 assessed as zone of inhibition by disc diffusion method; format: functional
Staphylococcus aureus [4] = assay: Antibacterial activity against hospital acquired methicillin-resistant Staphylococcus aureus ATCC 43300 assessed as zone of inhibition by disc diffusion method; format: functional
Staphylococcus aureus [5] = assay: Antibacterial activity against heterogeneous vancomycin-intermediate resistant Staphylococcus aureus Mu3 ATCC 700698 assessed as zone of inhibition by disc diffusion method; format: functional
Staphylococcus aureus [6] = assay: Antibacterial activity against vancomycin-intermediate resistant Staphylococcus aureus Mu50 ATCC 700699 assessed as zone of inhibition by disc diffusion method; format: functional
Staphylococcus aureus [7] = assay: Antibacterial activity against vancomycin-resistant Staphylococcus aureus HIP11714 assessed as zone of inhibition by disc diffusion method; format: functional
[8] = tested on: Staphylococcus epidermidis; assay: Antibacterial activity against Staphylococcus epidermidis ATCC 14990 assessed as zone of inhibition by disc diffusion method; format: functional
Acinetobacter baumannii [9] = assay: Antibacterial activity against Acinetobacter baumannii ATCC 19606 assessed as zone of inhibition by disc diffusion method; format: functional
Pseudomonas aeruginosa = assay: Antibacterial activity against Pseudomonas aeruginosa ATCC 15422 assessed as zone of inhibition by disc diffusion method; format: functional
Staphylococcus aureus [10] = assay: Antibacterial activity against methicillin-susceptible Staphylococcus aureus ATCC 25923 assessed as bacterial growth inhibition incubated for 20 hrs by broth dilution method; format: functional
Summary of the method: (§1)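 Broth microdilution: 0.5 McFarland suspension from an overnight culture, diluted 1:100 in cation-adjusted Mueller Hinton broth (CAMHB), given serial dilutions of test agent for 20 h at 37 °C. MIC is the lowest concentration with no visible growth.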

Staphylococcus aureus [11] = assay: Antibacterial activity against methicillin-resistant Staphylococcus aureus ATCC 43300 assessed as bacterial growth inhibition incubated for 20 hrs by broth dilution method; format: functional; summary of the method: as §1
Staphylococcus aureus [12] = assay: Antibacterial activity against linezolid-resistant Staphylococcus aureus assessed as bacterial growth inhibition incubated for 20 hrs by broth dilution method; format: functional; summary of the method: as §1
Staphylococcus aureus [13] = assay: Antibacterial activity against heterogeneous vancomycin-intermediate Staphylococcus aureus Mu3 ATCC 700698 assessed as bacterial growth inhibition incubated for 20 hrs by broth dilution method; format: functional; summary of the method: as §1
Staphylococcus aureus [14] = assay: Antibacterial activity against vancomycin-intermediate resistant Staphylococcus aureus Mu50 ATCC 700699 assessed as bacterial growth inhibition incubated for 20 hrs by broth dilution method; format: functional; summary of the method: as §1
Staphylococcus aureus [15] = assay: Antibacterial activity against vancomycin-resistant Staphylococcus aureus HIP11714 assessed as inhibition of bacterial growth incubated for 20 hrs by broth microdilution method; format: functional; conditions: HIP11714, 20 h; summary of the method: as §1
Staphylococcus aureus [16] = assay: Antibacterial activity against vancomycin-intermediate Staphylococcus aureus clinical isolate 12 assessed as bacterial growth inhibition after 20 hrs by broth microdilution assay; format: functional; summary of the method: as §1
Staphylococcus aureus [17] = assay: Antibacterial activity against vancomycin-resistant Staphylococcus aureus clinical isolate 10 assessed as bacterial growth inhibition after 20 hrs by broth microdilution assay; format: functional; summary of the method: as §1
Staphylococcus aureus [18] = assay: Induction of intracellular oxidant species generation in Staphylococcus aureus ATCC 25923 after 1 hr by colorimetric based NBT assay; format: functional, organism-based
Summary of the method: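 Cells at OD600 1.5 in HBSS mixed with 1 mg/mL aqueous NBT and agent (added from 2 mM stock) or DMSO/water, shaken for 1 h at 37 °C. Stopped with 0.1 M HCl and centrifuged; pellet formazan solubilized in DMSO/KOH/HBSS and read at OD560.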

Staphylococcus aureus [19] = assay: Induction of intracellular oxidant species generation in Staphylococcus aureus ATCC 25923 by DCFH-DA dye based fluorescence assay; format: functional, organism-based
Summary of the method: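 OD600 1.5 suspension of S. aureus […] in HBSS given agent (from 2 or 10 mM stock), DMSO or water, then DCFH diacetate from a 100 μM stock in DMSO. Intracellular oxidation read by fluorescence (ex 485, em 535 nm).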

Staphylococcus aureus [20] = assay: Bactericidal activity against methicillin-susceptible Staphylococcus aureus ATCC 25923 assessed as bacterial killing incubated for over night; format: functional
Summary of the method: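 5 μL from each well was spotted on agar and incubated overnight. MBC was taken as the lowest concentration with no visible growth.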

Staphylococcus aureus [21] = assay: Ratio of MBC to MIC against methicillin-susceptible Staphylococcus aureus ATCC 25923; format: functional
Summary of the method: (§2)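 For MBC, 5 μL from each well was spotted on agar and incubated overnight; MBC is the lowest concentration with no visible growth. Ratio taken as MBC over MIC.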

Staphylococcus aureus [22] = assay: Bactericidal activity against methicillin-resistant Staphylococcus aureus ATCC 43300 assessed as bacterial killing incubated for over night; format: functional; summary of the method: as §2
Staphylococcus aureus [23] = assay: Bactericidal activity against heterogeneous vancomycin-intermediate Staphylococcus aureus Mu3 ATCC 700698 assessed as bacterial killing incubated for over night; format: functional; summary of the method: as §2
Staphylococcus aureus [24] = assay: Ratio of MBC to MIC against heterogeneous vancomycin-intermediate Staphylococcus aureus Mu3 ATCC 700698; format: functional; summary of the method: as §2
Staphylococcus aureus [25] = assay: Bactericidal activity against vancomycin-intermediate resistant Staphylococcus aureus Mu50 ATCC 700699 assessed as bacterial killing incubated for over night; format: functional; summary of the method: as §2
Staphylococcus aureus [26] = assay: Ratio of MBC to MIC against vancomycin-intermediate resistant Staphylococcus aureus Mu50 ATCC 700699; format: functional; summary of the method: as §2
Staphylococcus aureus [27] = assay: Bactericidal activity against Vancomycin-resistant Staphylococcus aureus HIP11714 assessed as bacterial killing incubated for over night; format: functional; summary of the method: as §2
Staphylococcus aureus [28] = assay: Antibacterial activity against methicillin-susceptible Staphylococcus aureus ATCC 25923 in presence of glutathione; format: functional
Summary of the method: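 Broth microdilution MIC: a 0.5 McFarland suspension from overnight culture was diluted 1:100 in cation-adjusted Mueller Hinton broth supplemented with glutathione 100 μM. It was exposed to serial dilutions for 20 h at 37 °C. MIC was taken as the lowest concentration with no visible growth.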

Staphylococcus aureus [29] = assay: Antibacterial activity against methicillin-susceptible Staphylococcus aureus ATCC 25923 in presence of 0.05% v/v albumin; format: functional
Staphylococcus aureus [30] = assay: Antibacterial activity against methicillin-susceptible Staphylococcus aureus ATCC 25923 in presence of 5% v/v serum; format: functional
Staphylococcus aureus [31] = assay: Antibacterial activity against methicillin-susceptible Staphylococcus aureus ATCC 25923 in presence of 10% v/v serum; format: functional

SMILES | diameter of the inhibition zone (DIZ) (Klebsiella pneumoniae) [mm] | diameter of the inhibition zone (DIZ) (Enterobacter cloacae) [mm] | diameter of the inhibition zone (DIZ) (Escherichia coli) [mm] | diameter of the inhibition zone (DIZ) (Acinetobacter baumannii [1]) [mm] | diameter of the inhibition zone (DIZ) (Bacillus anthracis) [mm] | diameter of the inhibition zone (DIZ) (Enterococcus faecium) [mm] | diameter of the inhibition zone (DIZ) (Enterococcus faecalis) [mm] | diameter of the inhibition zone (DIZ) (Staphylococcus aureus [2]) [mm] | diameter of the inhibition zone (DIZ) (Staphylococcus aureus [3]) [mm] | diameter of the inhibition zone (DIZ) (Staphylococcus aureus [4]) [mm] | diameter of the inhibition zone (DIZ) (Staphylococcus aureus [5]) [mm] | diameter of the inhibition zone (DIZ) (Staphylococcus aureus [6]) [mm] | diameter of the inhibition zone (DIZ) (Staphylococcus aureus [7]) [mm] | diameter of the inhibition zone (DIZ) [8] [mm] | diameter of the inhibition zone (DIZ) (Acinetobacter baumannii [9]) [mm] | diameter of the inhibition zone (DIZ) (Pseudomonas aeruginosa) [mm] | MIC (Staphylococcus aureus [10]) [µM] | MIC (Staphylococcus aureus [11]) [µM] | MIC (Staphylococcus aureus [12]) [µM] | MIC (Staphylococcus aureus [13]) [µM] | also measured
CCCCCSSc1ccccn1 | 0 | 8 | 0 | 0 | >50 | 24 | 23 | 32 | 22 | 21 | 27 | 24 | 22 | >50 | 0 | 0 | 50 (≈ 10.7 µg/mL) | 50 (≈ 10.7 µg/mL) | > 50 | 50 (≈ 10.7 µg/mL) | MIC (Staphylococcus aureus [14]): 50 µM (≈ 10.7 µg/mL); MIC (Staphylococcus aureus [15]): > 50 µM; MIC50 (Staphylococcus aureus [16]): 50 µM (≈ 10.7 µg/mL); MIC90 (Staphylococcus aureus [16]): 50 µM (≈ 10.7 µg/mL); MIC50 (Staphylococcus aureus [17]): 50 µM (≈ 10.7 µg/mL); MIC90 (Staphylococcus aureus [17]): 50 µM (≈ 10.7 µg/mL)
CCCCCCSSc1ccccn1 | 0 | 8 | 0 | 0 | >50 | 13 | 20 | 47 | 40 | 49 | 45 | >50 | 46 | >50 | 0 | 0 | 25 (≈ 5.68 µg/mL) | 50 (≈ 11.4 µg/mL) | 50 (≈ 11.4 µg/mL) | 50 (≈ 11.4 µg/mL) | MIC (Staphylococcus aureus [14]): 25 µM (≈ 5.68 µg/mL); MIC (Staphylococcus aureus [15]): 50 µM (≈ 11.4 µg/mL); MIC50 (Staphylococcus aureus [16]): 50 µM (≈ 11.4 µg/mL); MIC90 (Staphylococcus aureus [16]): 50 µM (≈ 11.4 µg/mL); MIC50 (Staphylococcus aureus [17]): 50 µM (≈ 11.4 µg/mL); MIC90 (Staphylococcus aureus [17]): 50 µM (≈ 11.4 µg/mL)
Oc1cc(Cl)ccc1Oc1ccc(Cl)cc1Cl | – | – | – | – | – | – | – | – | – | – | – | – | – | – | – | – | – | – | – | – | Activity (Staphylococcus aureus [18]): Active; Activity (Staphylococcus aureus [19]): Active
CC(C)CCSSc1ccccn1 | 0 | 0 | 0 | 0 | >50 | 0 | 0 | 0 | 0 | 0 | 11 | 12 | 14 | >50 | 0 | 0 | – | – | – | – | –
CCCCCCCCCSSc1ccccn1 | 0 | 0 | 0 | 0 | 25 | 8 | 8 | 20 | 19 | 22 | 22 | 30 | 21 | 41 | 0 | 0 | 12.5 (≈ 3.37 µg/mL) | 6.25 (≈ 1.68 µg/mL) | 25 (≈ 6.74 µg/mL) | 6.25 (≈ 1.68 µg/mL) | MBC (Staphylococcus aureus [20]): > 50 µM; Ratio (Staphylococcus aureus [21]): >4; MBC (Staphylococcus aureus [22]): > 50 µM; MBC (Staphylococcus aureus [23]): > 50 µM; Ratio (Staphylococcus aureus [24]): >8; MIC (Staphylococcus aureus [14]): 1.56 µM (≈ 0.42 µg/mL); MBC (Staphylococcus aureus [25]): 25 µM (≈ 6.74 µg/mL); Ratio (Staphylococcus aureus [26]): 16; MIC (Staphylococcus aureus [15]): 12.5 µM (≈ 3.37 µg/mL); MBC (Staphylococcus aureus [27]): > 50 µM; MIC50 (Staphylococcus aureus [16]): 6.25 µM (≈ 1.68 µg/mL); MIC90 (Staphylococcus aureus [16]): 12.5 µM (≈ 3.37 µg/mL); MIC50 (Staphylococcus aureus [17]): 6.25 µM (≈ 1.68 µg/mL); MIC90 (Staphylococcus aureus [17]): 12.5 µM (≈ 3.37 µg/mL); MIC (Staphylococcus aureus [28]): 50 µM; MIC (Staphylococcus aureus [29]): 25 µM; MIC (Staphylococcus aureus [30]): 25 µM; MIC (Staphylococcus aureus [31]): 50 µM
CSSc1ccccn1 | 0 | 10 | 12 | 15 | 48 | 0 | 23 | 20 | 21 | 25 | 12 | 13 | 12 | 21 | 21 | 0 | – | – | – | – | –
CCCSSc1ccccn1 | 0 | 9 | 0 | 0 | 33 | 0 | 11 | 0 | 0 | 0 | 0 | 0 | 0 | 30 | 12 | 0 | – | – | – | – | –
c1ccc(SSC2CCCC2)nc1 | 0 | 0 | 0 | 0 | 22 | 0 | 0 | 9 | 16 | 14 | 11 | 0 | 0 | 25 | 0 | 0 | – | – | – | – | –
